Rows were chosen to be rich in hits. Some 1.8% of all compounds tested hit in one or more screens of this group.
MBD2 inh: MBD2-methylated oligo binding inhibition; Q9UBB5; TR-FRET, MBD2 binding to methylated oligonucleotide; inhibition, % at 4.4 µM; 370,000 tested, 0.31% active; AID 686964; in the data active means inhibition above about 13%
TDP2 inh: TDP2 (human) inhibition, absorbance primary screen. recombinant TDP2, T5PNP hydrolysis, p-nitrophenol absorbance 415 nm. inhibition, % at 12.8 µM. 370,000 tested, 0.34% active. AID 720702;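 active means inhibition above the mean of all tested compounds plus 3 SD, set per campaign, cut at about 25% in these data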;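 further: 0% = DMSO with enzyme and 100% = buffer with substrate but no TDP2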
Target sequence (O95551 whole entry, looked up): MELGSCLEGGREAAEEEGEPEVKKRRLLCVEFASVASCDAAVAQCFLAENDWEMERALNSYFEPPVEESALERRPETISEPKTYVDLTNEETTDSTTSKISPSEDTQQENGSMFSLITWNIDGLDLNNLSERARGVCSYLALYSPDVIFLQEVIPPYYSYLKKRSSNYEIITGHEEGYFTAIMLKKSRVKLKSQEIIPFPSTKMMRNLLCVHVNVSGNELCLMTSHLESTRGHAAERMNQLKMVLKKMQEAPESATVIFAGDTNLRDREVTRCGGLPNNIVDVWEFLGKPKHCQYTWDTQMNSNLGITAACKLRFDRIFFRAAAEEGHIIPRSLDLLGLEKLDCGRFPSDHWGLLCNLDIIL
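System – recombinant human TDP2 · Amount – 120 nM TDP2 per well · Buffer or medium – Mg2+-containing Tris-HCl buffer, pH 7.5 · Reagent – T5PNP substrate, 5 mM · Dosing – 12.8 µM single point, 1% DMSO · Incubation – 2 h at 37 °C · Measured by – epi absorbance · Read-out basis – percent inhibition · Benchmarks – high control without enzyme, low control DMSO plus TDP2 · Repeats – singlicate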
LEDGF integ inh: blocks HIV-1 LEDGF/p75-dependent DNA integration | TR-FRET IN-LEDGF/p75 DNA integration, Eu/Cy5 | inhibition, % at 3.7 µM | 370,000 tested, 0.64% active;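 active means inhibition above the screen-wide mean plus 3 SD, cut at about 13% in these data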;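 further: signal is the Cy5 over europium emission ratio at 671 and 618 nm; 0% = plate median of compound wells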
UHRF1 MBD2 ctr: UHRF1 methyl-DNA binding inhibition | Q96T88 | UHRF1 binding to methylated oligo, TR-FRET | inhibition, % at 4.4 µM | 370,000 tested, 0.75% active; in the data active means inhibition above about 21%;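 further: UHRF1 SRA domain binding a hemimethylated CpG hairpin DNA probe; 0% = median of test compound wells and 100% = reference inhibitor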
core dimer inh: HCV core protein dimerization inhibition | 300,000 tested, 0.33% active | inhibition, % at 5 µM | TR-FRET GST/Flag-core106 dimerization, 1536-well;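 active means inhibition above the mean of all tested compounds plus 3 SD, set per screening campaign, cut at about 45% in these data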
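Assay system: tagged HCV core106 pair (GST and Flag); medium: KF-containing HEPES buffer, pH 7.45, DTT, CHAPS, BSA; also added: Eu donor and XL665 acceptor anti-tag antibodies; dosing: 5 µM single dose; timing: compound-protein-antibody incubation 4 h at 22.5 °C; signal: TR-FRET 671 and 617 nm emission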
* hit, by the source's call; . = no result shown.

SMILES	MBD2 inh	TDP2 inh	LEDGF integ inh	UHRF1 MBD2 ctr	core dimer inh
O=S(=O)(c1ccc(Oc2ncnc3scc(-c4ccccc4)c23)cc1)N1CCOCC1	2.4	-13.2	1.7	0.9	50.4*
Cc1ccccc1N1CCN(Cc2ccc([N+](=O)[O-])o2)CC1	-1.5	5.7	-1.0	-2.8	2.7
CC(CCN1CCC(C(O)(c2ccccc2)c2ccccc2)CC1)Oc1ccccc1C#N (configuration not stated)	-6.5	0.1	2.9	0.2	.
Cc1ccc(NC(=O)[C@@H]2CC(=O)O[C@@H]2c2ccccc2)c(C)c1	1.1	3.0	-2.4	-0.2	.
CCOc1cc(CNCc2ccc3c(c2)OCO3)ccc1OC	-2.7	0.9	-4.9	3.1	.
COCCCNC(=O)C[C@H]1C[C@@]2(C(=O)OC)C(=C[C@H](COCc3ccccc3)O[C@@H]2C)N(Cc2ccc3c(c2)OCO3)C1=O	-2.1	-0.1	2.4	-1.0	.
CC(C)C[C@H]1COc2cccc(F)c2S(=O)(=O)N1Cc1cn(Cc2ccc(C(F)(F)F)cc2)nn1	-3.3	-1.8	-4.5	-0.4	.
Nn1c(SCC(=O)NC(=O)NCc2ccco2)nnc1-c1ccc(OC(F)F)cc1	2.3	-9.7	3.0	3.4	78.9*
Cc1csc(NC(=O)c2ccc(COc3ccccc3F)o2)n1	9.2	-0.5	1.8	-1.9	.
O=C(NC1CCCCN(Cc2ccc(Cl)cc2)C1=O)c1cccs1 (configuration not stated)	3.0	-3.3	-1.9	1.5	.
Cc1cccc(NC(=S)N(CCCN2CCOCC2)Cc2cn(C)c3ccccc23)c1	1.0	-4.3	0.5	41.8*	0.0
C1=CC2c3ccccc3NC(c3ccncc3)C2C1 (configuration not stated)	-5.5	12.4	3.3	-8.1	7.4
COc1ccc(NC(=O)c2ccc(Cl)nc2)cc1S(=O)(=O)N1CCOCC1	0.3	6.0	-7.5	0.6	.
CC(NC(=O)Cc1ccccc1)c1ccccc1 (configuration not stated)	-4.8	-9.2	1.7	-2.0	-8.8
COc1cc(C2Nc3c(F)cccc3C3C=CCC32)cc(Br)c1OC (configuration not stated)	0.2	-8.8	1.4	4.2	46.3*
Cc1nc(-c2ccccc2)sc1-c1ccnn1C	2.1	-11.5	-9.0	43.0*	2.9
COc1ccccc1Nc1ccc(C(=O)NCc2cccs2)cn1	-4.6	9.1	4.8	0.3	4.9
CCCSc1nc2cc(C)c(C)cc2n1CC(C)O (configuration not stated)	6.3	8.6	1.2	22.0*	5.1
Cc1ccc(Nc2nc(C)c3c(n2)CC(C)CC3=O)c(C)c1 (configuration not stated)	-6.0	12.8	-1.0	28.4*	-4.2
Cc1ccc(O)c(C=Nc2cc(C)ccc2O)c1	.	.	.	.	-12.7
O=c1cc(-c2ccc(C3CCCCC3)cc2)[nH][nH]1	-2.7	3.4	2.0	-2.5	-1.8
CC(C)C(C#CC1CC1)NCc1ccc2c(c1)OCO2 (configuration not stated)	2.4	-9.4	-2.1	0.6	.
CC(=O)Oc1cc(C(=O)OCC(=O)NC23CC4CC(CC(C4)C2)C3)cc(OC(C)=O)c1OC(C)=O	8.2	0.8	43.6*	14.6	.
C/C(=N\N=C(N)N)c1ccc(Cl)cc1Cl	1.4	0.0	-5.0	38.4*	-4.9
Cc1ccc(C2CC(=O)C=C(NCC(C)C)C2)cc1 (configuration not stated)	-2.5	6.4	-2.4	0.2	3.9
Cc1ccc(C(=O)N/C(=C/c2ccc(F)cc2)C(=O)NCc2ccncc2)cc1	2.9	-8.1	1.9	23.3*	-4.3
Cn1c(SCc2c(Cl)cccc2Cl)nnc1-c1ccc2nonc2c1	1.7	1.5	-4.2	1.8	2.6
CC(C)c1cc(C(C)C)c(S(=O)(=O)N2c3ccccc3[C@@]3(Br)C[C@H]4C(=O)N[C@@H](Cc5ccccc5)C(=O)N4[C@@H]23)c(C(C)C)c1	.	.	.	.	46.0*
